Experimental data reported in ChEMBL document CHEMBL4513216, “Probing the Open Global Health Chemical Diversity Library for Multistage-Active Starting Points for Next-Generation Antimalarials” (ACS Infect Dis, 2020).

Test: Toxicity liver stage against HepG2, at 10uM
Assay type: cell-based
Parameters: test concentration 10 uM, cell line HepG2-A16-CD81EGFP
Conditions: human, HepG2-A16-CD81EGFP cells; read-out: INHIBITION
In short: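 Uninfected HepG2-A16-CD81EGFP cells, 3 × 10^3 per well, 1536-well, plated on prespotted compound at 10 μM final, parasite-free screening media added to match infected plates; puromycin 10 μM positive, DMSO 0.5% negative; run in parallel with 48 h PbLuc assay at 37 °C, 5% CO2; viability by CellTiter-Glo luminescence, normalized to controls.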

| Compound | cytotoxicity at 10 µM [%] |
| --- | --- |
| CN(CC(=O)N1CCCC1)C(=O)c1ccccc1Nc1ccccc1 | 11.3 |
| CN1C(=O)C2(NC(=O)c3ccccc3O2)c2ccccc21 (configuration not stated) | -7.65 |
| CC[C@H]1CN2CC[C@H]1C[C@@H]2CNC(=O)Nc1cccc(C(F)(F)F)c1 | 0.676 |
| CO[C@@H]1CN(c2ccccc2)S(=O)(=O)[C@@]12CCN(C(C)=O)C2 | 6.07 |
| O=C(Cc1csc(-c2cccc(Cl)c2)n1)NCc1cccc(C(=O)O)c1 | -0.0616 |
| Cc1nn(C2CCS(=O)(=O)C2)c(O)c1Cc1ccccc1Cl (configuration not stated) | -45.7 |
| Cc1cc(CN2CCC(CNS(=O)(=O)c3c(C)noc3C)CC2)c(C)o1 | 5.81 |
| CCCNC(=O)c1ccc2c(OC)n(C)nc2c1 | 1.56 |
| Cc1nn(C)c(C)c1S(=O)(=O)NCC(C)(O)c1ccc2c(c1)OCO2 (configuration not stated) | 1.77 |
| O=C1NC(c2ccccc2)=N[C@@]12CC[C@@H]1CN(Cc3ccncc3)C[C@@H]12 | 11.9 |
| Cc1noc(C)c1CN1CC[C@H]2OCC[C@@H](C(=O)N3CCCO3)[C@@H]2C1 | -8.25 |
| Cc1c(Br)cnn1CC(=O)Nc1ccon1 | 10.8 |
| Cc1ccccc1NCc1nc2n(n1)CCCCC2 | 4.7 |
| Cc1cc2nc(SCC(=O)N3CCCC3)n(Cc3ccco3)c(O)c-2n1 | 7.19 |
| O=C1CCC(=O)c2oc3ccc(Cl)cc3c2N1 | 7.58 |
| CCCNc1cc(C(=O)N2CCOCC2)nc(C)n1 | 10.8 |
| CN(C)Cc1cnn(-c2ccccc2C(=O)NCCC2CCCN2C)c1 (configuration not stated) | 8.18 |
| CO[C@@H]1CC[C@@H](NC(=O)c2ccc(OCCN3CCCC3)cc2)[C@H]1O | -3.83 |
| CCN(CC1CCOC1)C(=O)NCc1nnc2n1CCCCC2 (configuration not stated) | -0.43 |
| Clc1ccc(N2CCC(OCC3CCCCO3)CC2)nc1 (configuration not stated) | -1.8 |
| CCOc1ccc(C(=O)NC2CCN(c3ncccn3)CC2)cc1C | -10.1 |
| CC(C(=O)NCc1ccc(F)cc1)N(C)CCN1CCOCC1 (configuration not stated) | 0.247 |

| Compound | cytotoxicity at 10 µM [%] |
| --- | --- |
| Cc1nc(C)c(C(=O)N2CCCc3c(F)ccc(F)c32)o1 | 7.19 |
| Cc1cc(C)nc(N2CCc3ccc(OC(F)F)cc3C2)n1 | 2.68 |
| Cc1csc(C2CCCCN2C(=O)c2cnn3ccc(C)nc23)n1 (configuration not stated) | -5.85 |
| CCc1noc(C)c1C(=O)NCc1ccccn1 | -1 |
| CC(=O)Nc1cccc(CN2CCCC2C(=O)Nc2nccs2)c1 (configuration not stated) | 6.12 |
| CC(C)(C)CC(=O)Nc1ncn(CC(=O)NCc2ccccc2)n1 | -3.38 |
| Cc1cccc(NC(=O)NCC2(N3CCOCC3)CCSC2)c1 (configuration not stated) | 5.02 |
| Cc1cnn(CC2CCCN2CC(=O)N(C)Cc2ccsc2)c1 (configuration not stated) | 3.82 |
| O=C1NCCCCC1Sc1nnc(N2CCCC2)n1C1CC1 (configuration not stated) | 1.4 |
| COCCN(Cc1ccc(F)cc1Cl)C(=O)c1cc[n+]([O-])cc1 | 4.75 |
| Cc1n[nH]c(C2CN(CC(=O)NCCc3ccc(F)cc3)CCO2)n1 (configuration not stated) | -8.13 |
| Cc1cc(NC(=O)COC(=O)c2ccc(F)cc2Br)n(C)n1 | 6.03 |
| CC(NS(C)(=O)=O)c1nc(-c2ccc(Br)cc2)no1 (configuration not stated) | 4.29 |
| Fc1ccc2c(C3=CCN(Cc4nnc(C5CCC5)o4)CC3)c[nH]c2c1 | -0.302 |
| COc1ccccc1OCCC(=O)NC1CCc2nc(C)cn2C1 (configuration not stated) | -7.05 |
| CCN(CC)C(=O)CNC(=O)c1ccc(-c2ccsc2)nc1C | 22.9 |
| CC(C)n1cc(CN2CCCN(C(=O)c3cccn3C)CC2)cn1 | 1.51 |
| CCOC(C)c1noc(CN2CCN(Cc3cccnc3)CC2)n1 (configuration not stated) | -4.55 |
| Cc1cc(S(=O)(=O)N(C)CC(N)=O)ccc1Br | 15 |
| Cn1cc(CNCC2(O)CCCCC2)c(-c2cccnc2)n1 | 14.9 |
| CC(C)(C)S(=O)(=O)c1ccc(N2CCC(n3ccnc3)CC2)cn1 | -6.62 |
| CN(C)C(CNCc1nc(-c2ccsc2)no1)c1cccc(F)c1 (configuration not stated) | 12.9 |

| Compound | cytotoxicity at 10 µM [%] |
| --- | --- |
| COc1cc(-c2noc(C(CC(C)C)N3CCCCC3=O)n2)ccn1 (configuration not stated) | -60.8 |
| Cc1ccn(-c2ccc(NCc3cccnc3N3CCCCC3)nn2)n1 | 3.09 |
| CS(=O)(=O)N1CCOCC12CCN(Cc1ccoc1)CC2 | 7.81 |
| CC(C)N(C)Cc1cc(=O)n2c(n1)CN(C(=O)c1ccnnc1)CCC2 | 2.95 |
| c1cc(COC[C@@]23CCC[C@@H]2CN(C2CCOCC2)C3)ccn1 | 8.44 |
| COc1ccc(CNC(=O)c2nc3c(s2)CCN(C(C)=O)CC3)cc1 | -76.6 |
| O=C(c1ncccn1)N1CCC[C@]2(C[C@@H](OCC3CC3)CO2)C1 | -89.7 |
| CS(=O)(=O)N[C@@H]1CN(C(=O)c2ccccn2)C[C@@H]2CCCO[C@@H]21 | -74.8 |
| Cn1cccc1C(=O)N1Cc2c(CN3CCCCC3)nn(C)c2C1 | 1.25 |
| Cc1cccc(-n2cnnc2CCCN2CCOCC2)c1 | -2.42 |
| Cn1ccnc1SCCNC1CCN(c2nc3ccccc3s2)CC1 | 2.05 |
| NC(=O)Cn1ccnc1C1CCCN(Cc2cccc(Cl)c2F)C1 (configuration not stated) | 7.81 |
| Cc1nn(C)c2nc(N(Cc3cnn(C)c3)C3CCCCC3)sc12 | -1.24 |
| Cc1cnc(N2CCCOC(CN3CCCCC3)C2)nc1 (configuration not stated) | -3.54 |
| CC(=O)Nc1ccc(CN(C)Cc2snnc2C)cc1 | -2.17 |
| Cc1cnc(C)c(N2CCCC(CO)(Cc3cccc(Cl)c3)C2)n1 (configuration not stated) | 7.78 |
| c1ccc(C2CCCN2Cc2nc(-c3cnccn3)no2)nc1 (configuration not stated) | -0.5 |
| C[C@@H]1CN(C2(C(=O)N3CC[C@H](O)C3)Cc3ccccc3C2)C[C@H](C)O1 | -5.19 |
| CSCc1noc(CN2CCC3(CC2)CC(=O)N(CC=C(C)C)C3)n1 | -0.589 |
| CN(CCn1ccc2ccccc21)C(=O)CS(C)(=O)=O | -8.14 |
| N[C@H]1CN(C(=O)c2ccc3[nH]c(=O)c(=O)[nH]c3c2)C[C@@H]1c1ccccc1 | 2.19 |
| CC(=O)N1CCN(C[C@H]2CC[C@@H](Cc3ccc4ncccc4c3)O2)CC1 | -9.14 |

| Compound | cytotoxicity at 10 µM [%] |
| --- | --- |
| CC(C)n1cc(-c2c(C#N)c(N)nc3c2COCC3)cn1 | 17.2 |
| CCN1CC(CN(C)Cc2nc(-c3ccc(F)cc3)oc2C)CC1=O (configuration not stated) | -2.22 |
| CN(C)c1nc2c(c(NCc3cc(O)ncn3)n1)CCCC2 | -12.4 |
| COc1ccc(F)c(CN2CCCC(O)(CNCc3ccoc3)C2=O)c1 (configuration not stated) | 10.9 |
| COC(=O)[C@H]1C[C@@H](O)CCN1S(=O)(=O)c1ccc(F)cc1F | -3.01 |
| CC1(C)CN(C(=O)CC2CCS(=O)(=O)CC2)C[C@]1(C)O | 5.91 |
| Cc1nccn1CCN(C)C(=O)C1CCCN(C2CCOCC2)C1 (configuration not stated) | 0.417 |
| CC(=O)c1ccc(N2CCC3(CC2)CC(=O)N(C)C3)nc1 | -1.66 |
| CCCn1ncc(C(=O)NC2CCN(CC3CCCO3)CC2)c1C (configuration not stated) | -2.43 |
| CC(C)(NC(=O)C1CCCN(C2CCCC2)C1)c1nnc(N)s1 (configuration not stated) | 3.27 |
| CC(=O)N1CCCC1c1cc(N2CCN(C3CCCC3)CC2)cc(C)n1 (configuration not stated) | 1.18 |
| COc1ccc(C(=O)NCCCNc2ccc(C(F)(F)F)cn2)cc1 | -3.87 |
| Cc1nc(C)n(CC2CCCN2Cc2cn3ccsc3n2)n1 (configuration not stated) | -10.7 |
| Cc1nc(C2CCCN(C(=O)c3cc(Cl)c[nH]3)C2)no1 (configuration not stated) | -8.29 |
| CCn1ccnc1CN(C)CC1CCCN1c1cccnn1 (configuration not stated) | -0.0722 |
| Cn1nc2c(cc1=O)CN(Cc1nc(C(C)(C)C)no1)CC2 | -2.86 |
| CCCc1nc(CN2CCN(CC(O)c3ccccc3)CC2)no1 (configuration not stated) | -2.89 |
| COCCCNC(=O)CN1CCCC1c1c(C)nn(C)c1Cl (configuration not stated) | 6.69 |
| CCn1cnnc1CNC(=O)CCC(=O)c1ccc2c(c1)OCCO2 | -3.59 |
| CCn1nc(C)c(-c2cncn2Cc2ccccc2CN(C)C)c1C | 12.4 |
| Cn1ccnc1N1CCN(C(=O)Cc2ccccc2)CC1 | 3.13 |
| COc1ccc(CN(C)[C@@H]2COC[C@H]2c2ccc(F)cc2)cc1 | 10.9 |

| Compound | cytotoxicity at 10 µM [%] |
| --- | --- |
| COCCCN(Cc1ccccn1)Cc1ccnn1C1CCCCO1 (configuration not stated) | -2.66 |
| O=C(O)c1csc(NCCc2ccccc2)n1 | 0.501 |
| Cn1ncc2c1C(COCC1CC1)CN(C(=O)c1cscn1)C2 (configuration not stated) | -76 |
| C1CCN(CCO[C@@H]2CC[C@H]3[C@H]2OCCN3CC2CCOCC2)C1 | 2.98 |
| c1cncc(OC[C@@]23CCC[C@@H]2CN(C2CCOCC2)C3)c1 | -0.0916 |
| COCC1CC2(CCN(Cc3ccc(OC)cc3)CC2)CN1C(C)C (configuration not stated) | -3.68 |
| Cc1noc(C)c1CN1CCO[C@H]2[C@H](Oc3ncccc3F)CC[C@@H]21 | 2.93 |
| CN1C(Cn2cccn2)C[C@@H]2CN(Cc3cccnc3)CC[C@@H]21 (some centres not stated) | 8.01 |
| O=S(=O)(C1CC1)N1C[C@@H]2CN(Cc3cccs3)CCO[C@@H]2C1 | -134 |
| COc1ccc(C[C@H]2CN(C(=O)c3ccncc3)CC[C@@H]2OC)cc1 | 5.75 |
| N#Cc1cccc(C(=O)N2CC[C@H]3[C@H]2CCN3CC2CCOCC2)c1 | -77 |
| c1ccc(CN2CCc3c(CNc4nccs4)n[nH]c3C2)nc1 | -7.04 |
| Cc1ncsc1CN1C[C@@H]2CCCO[C@@H]2[C@H](Nc2ccccn2)C1 | 2.31 |
| CC(C)N1CCc2c(CN(C)Cc3ccco3)cncc2C1 | -2.39 |
| Cc1ccccc1C(=O)N1CC[C@@H](N(C)C)[C@@H]1Cc1cnn(C)c1 | -71 |
| CC(C)N(C)Cc1cnc2n1CCN(C(=O)NC1CCCC1)C2 | 4.14 |
| Cc1occc1C(=O)N1CCO[C@H]2[C@H](OCc3cccnc3)CC[C@@H]21 | 4.84 |
| CCCn1nccc1NC(=O)CN1CCCC1c1c(C)nn(C)c1C (configuration not stated) | -2.7 |
| CCCS(=O)(=O)N1C[C@@H]2C[C@H](C(=O)Nc3cccnc3)[C@H](C1)O2 | -78.8 |
